ChEMBL document CHEMBL1137710, “Synthesis and in vitro antitumor activity of new quinoxaline derivatives” (2009)

Assays:
Format in all cases: functional
NCI-H460 [1] = assay: Anticancer activity against human NCI-H460 cells assessed as cell growth at 100 uM after 48 hrs by sulforhodamine B assay; settings: NCI-H460, 48 h, read-out: Activity
MCF7 [2] = assay: Anticancer activity against human MCF7 cells assessed as cell growth at 100 uM after 48 hrs by sulforhodamine B assay; settings: MCF7, 48 h, read-out: Activity
SF-268 [3] = assay: Anticancer activity against human SF268 cells assessed as cell growth at 100 uM after 48 hrs by sulforhodamine B assay; settings: SF-268, 48 h, read-out: Activity
CCRF-CEM = assay: Growth inhibition of human CCRF-CEM cells after 48 hrs by sulforhodamine B assay; settings: for TGI: read-out: pTGI (converted)
Method in brief: (§1)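 NCI 60-human-tumor-cell-line panel, with compounds tested over a 5-log dose range. Values are taken from dose-response curves as log10 molar concentrations: GI50 is 50% net growth inhibition, TGI is total growth inhibition, and LC50 is 50% net cell death.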

MOLT-4 = assay: Growth inhibition of human MOLT4 cells after 48 hrs by sulforhodamine B assay; settings: MOLT-4, 48 h; for TGI: read-out: pTGI (converted); method in brief: as §1
NCI-H226 = assay: Growth inhibition of human NCI-H226 cells after 48 hrs by sulforhodamine B assay; settings: NCI-H226, 48 h; for TGI: read-out: pTGI (converted); method in brief: as §1
NCI-H460 [4] = assay: Growth inhibition of human NCI-H460 cells after 48 hrs by sulforhodamine B assay; settings: NCI-H460, 48 h; for TGI: read-out: pTGI (converted); method in brief: as §1
KM12 = assay: Growth inhibition of human KM12 cells after 48 hrs by sulforhodamine B assay; settings: KM12, 48 h; for TGI: read-out: pTGI (converted); method in brief: as §1
SF-268 [5] = assay: Growth inhibition of human SF268 cells after 48 hrs by sulforhodamine B assay; settings: SF-268, 48 h; for TGI: read-out: pTGI (converted); method in brief: as §1
SF-539 = assay: Growth inhibition of human SF539 cells after 48 hrs by sulforhodamine B assay; settings: SF-539, 48 h; for TGI: read-out: pTGI (converted); method in brief: as §1
LOX IMVI = assay: Growth inhibition of human LOXIMVI cells after 48 hrs by sulforhodamine B assay; method in brief: as §1
Malme-3M = assay: Growth inhibition of human MALME-3M cells after 48 hrs by sulforhodamine B assay; settings: for CC50: read-out: pLC50 (the source's name) (converted); for TGI: read-out: pTGI (converted); method in brief: as §1
SK-MEL-2 = assay: Growth inhibition of human SK-MEL-2 cells after 48 hrs by sulforhodamine B assay; settings: SK-MEL-2, 48 h; for CC50: read-out: pLC50 (the source's name) (converted); for TGI: read-out: pTGI (converted); method in brief: as §1
SK-MEL-28 = assay: Growth inhibition of human SK-MEL-28 cells after 48 hrs by sulforhodamine B assay; settings: SK-MEL-28, 48 h; for CC50: read-out: pLC50 (the source's name) (converted); for TGI: read-out: pTGI (converted); method in brief: as §1
SK-MEL-5 = assay: Growth inhibition of human SK-MEL-5 cells after 48 hrs by sulforhodamine B assay; settings: SK-MEL-5, 48 h; for CC50: read-out: pLC50 (the source's name) (converted); for TGI: read-out: pTGI (converted); method in brief: as §1
UACC-62 = assay: Growth inhibition of human UACC62 cells after 48 hrs by sulforhodamine B assay; settings: UACC-62, 48 h; for CC50: read-out: pLC50 (the source's name) (converted); for TGI: read-out: pTGI (converted)
Method in brief: (§2)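 Run in the NCI 60-human-tumour-cell-line panel, tested over a 5-log dose range. Dose–response curves gave three values per cell line, each as a log10 molar concentration: GI50 (50% inhibition of net cell growth), TGI (total inhibition of net growth) and LC50 (50% net cell death). The mean graph midpoint is the arithmetic mean over all lines, with insensitive lines entered at the highest concentration tested.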

IGROV-1 = assay: Growth inhibition of human IGROV1 cells after 48 hrs by sulforhodamine B assay; settings: IGROV-1, 48 h; for CC50: read-out: pLC50 (the source's name) (converted); for TGI: read-out: pTGI (converted); method in brief: as §1
A498 = assay: Growth inhibition of human A498 cells after 48 hrs by sulforhodamine B assay; settings: A498, 48 h; for CC50: read-out: pLC50 (the source's name) (converted); for TGI: read-out: pTGI (converted); method in brief: as §1
RXF 393 = assay: Growth inhibition of human RXF393 cells after 48 hrs by sulforhodamine B assay; settings: RXF 393, 48 h; for CC50: read-out: pLC50 (the source's name) (converted); for TGI: read-out: pTGI (converted); method in brief: as §1
SN12C = assay: Growth inhibition of human SN12C cells after 48 hrs by sulforhodamine B assay; settings: for CC50: read-out: pLC50 (the source's name) (converted); for TGI: read-out: pTGI (converted); method in brief: as §2
PC-3 = assay: Growth inhibition of human PC3 cells after 48 hrs by sulforhodamine B assay; settings: PC-3, 48 h; for CC50: read-out: pLC50 (the source's name) (converted); for TGI: read-out: pTGI (converted); method in brief: as §1
DU-145 = assay: Growth inhibition of human DU145 cells after 48 hrs by sulforhodamine B assay; settings: DU-145, 48 h; for CC50: read-out: pLC50 (the source's name) (converted); for TGI: read-out: pTGI (converted); method in brief: as §1
[6] = Growth inhibition of human Hs 578T cells after 48 hrs by sulforhodamine B assay; settings: for CC50: read-out: pLC50 (the source's name) (converted); for TGI: read-out: pTGI (converted); method in brief: as §1
MCF7 [7] = assay: Growth inhibition of human MCF7 cells after 48 hrs by sulforhodamine B assay; settings: MCF7, 48 h; for CC50: read-out: pLC50 (the source's name) (converted); for TGI: read-out: pTGI (converted); method in brief: as §1
SR = assay: Growth inhibition of human SR cells after 48 hrs by sulforhodamine B assay; method in brief: as §2
EKVX = assay: Growth inhibition of human EKVX cells after 48 hrs by sulforhodamine B assay; method in brief: as §1
HCT-15 = assay: Growth inhibition of human HCT15 cells after 48 hrs by sulforhodamine B assay; settings: HCT-15, 48 h; method in brief: as §1

COc1ccc(Sc2nc3cc(N)cc(N)c3nc2-c2ccccc2)cc1
growth at 100 µM (NCI-H460 [1]): 0%
growth at 100 µM (MCF7 [2]): 8%
growth at 100 µM (SF-268 [3]): 7%
GI50 (CCRF-CEM): 2.29 µM
LC50 (CCRF-CEM): > 100 µM
TGI (CCRF-CEM): 8.32 µM
GI50 (MOLT-4): 4.17 µM
LC50 (MOLT-4): > 100 µM
TGI (MOLT-4): > 100 µM
LC50 (NCI-H226): > 100 µM
TGI (NCI-H226): > 100 µM
GI50 (NCI-H460 [4]): 20 µM
LC50 (50% net cell kill) (NCI-H460 [4]): > 100 µM
TGI (NCI-H460 [4]): > 100 µM
GI50 (KM12): 28.2 µM
LC50 (50% net cell kill) (KM12): > 100 µM
TGI (KM12): > 100 µM
GI50 (SF-268 [5]): > 100 µM
LC50 (SF-268 [5]): > 100 µM
TGI (SF-268 [5]): > 100 µM
GI50 (SF-539): 10 µM
LC50 (SF-539): > 100 µM
TGI (SF-539): > 100 µM
GI50 (LOX IMVI): 51.3 µM
LC50 (LOX IMVI): > 100 µM
TGI (LOX IMVI; read-out: pTGI (converted)): > 100 µM
GI50 (Malme-3M): 33.1 µM
CC50 (Malme-3M): > 100 µM
TGI (Malme-3M): 95.5 µM
CC50 (SK-MEL-2): > 100 µM
TGI (SK-MEL-2): > 100 µM
GI50 (SK-MEL-28): 24.5 µM
CC50 (SK-MEL-28): > 100 µM
TGI (SK-MEL-28): > 100 µM
GI50 (SK-MEL-5): 24 µM
CC50 (SK-MEL-5): > 100 µM
TGI (SK-MEL-5): > 100 µM
GI50 (UACC-62): 38 µM
CC50 (UACC-62): > 100 µM
TGI (UACC-62): > 100 µM
CC50 (IGROV-1): > 100 µM
TGI (IGROV-1): > 100 µM
GI50 (A498): 17.4 µM
CC50 (A498): 60.3 µM
TGI (A498): 32.4 µM
GI50 (RXF 393): 3.09 µM
CC50 (RXF 393): > 100 µM
TGI (RXF 393): 17 µM
GI50 (SN12C): 6.03 µM
CC50 (SN12C): 87.1 µM
TGI (SN12C): 24 µM
GI50 (PC-3): 1.74 µM
CC50 (PC-3): 19.1 µM
TGI (PC-3): 5.13 µM
GI50 (DU-145): 16.2 µM
CC50 (DU-145): 69.2 µM
TGI (DU-145): 33.1 µM
GI50 [6]: > 100 µM
CC50 [6]: > 100 µM
TGI [6]: > 100 µM
GI50 (MCF7 [7]): 16.6 µM
CC50 (MCF7 [7]): > 100 µM
TGI (MCF7 [7]): > 100 µM

Nc1cc(N)c2nc(-c3ccccc3)c(NCc3ccc(Cl)c(Cl)c3)nc2c1
growth at 100 µM (NCI-H460 [1]): 0%
growth at 100 µM (MCF7 [2]): 0%
growth at 100 µM (SF-268 [3]): 0%
GI50 (CCRF-CEM): 0.132 µM
LC50 (CCRF-CEM): 17.4 µM
TGI (CCRF-CEM): 1.82 µM
GI50 (SR): 1.62 µM
LC50 (concentration giving 50% net cell death) (SR): > 100 µM
TGI (SR; read-out: pTGI (converted)): 6.03 µM
GI50 (MOLT-4): 2.09 µM
LC50 (MOLT-4): > 100 µM
TGI (MOLT-4): > 100 µM
GI50 (EKVX): 11 µM
LC50 (50% net cell kill) (EKVX): > 100 µM
TGI (EKVX; read-out: pTGI (converted)): 38.9 µM
GI50 (NCI-H226): 22.4 µM
LC50 (NCI-H226): 95.5 µM
TGI (NCI-H226): 46.8 µM
GI50 (NCI-H460 [4]): 20.9 µM
LC50 (50% net cell kill) (NCI-H460 [4]): > 100 µM
TGI (NCI-H460 [4]): 46.8 µM
GI50 (HCT-15): 4.68 µM
LC50 (HCT-15): > 100 µM
TGI (HCT-15; read-out: pTGI (converted)): > 100 µM
GI50 (KM12): 3.39 µM
LC50 (50% net cell kill) (KM12): > 100 µM
TGI (KM12): 21.4 µM
GI50 (SF-268 [5]): 20 µM
LC50 (SF-268 [5]): > 100 µM
TGI (SF-268 [5]): 55 µM
GI50 (SF-539): 4.57 µM
LC50 (SF-539): 83.2 µM
TGI (SF-539): 18.6 µM
GI50 (LOX IMVI): 2.14 µM
GI50 (Malme-3M): 3.39 µM
CC50 (Malme-3M): 50.1 µM
TGI (Malme-3M): 13.8 µM
GI50 (SK-MEL-2): 1.91 µM
CC50 (SK-MEL-2): 9.55 µM
TGI (SK-MEL-2): 4.27 µM
GI50 (SK-MEL-28): 18.6 µM
CC50 (SK-MEL-28): 93.3 µM
TGI (SK-MEL-28): 41.7 µM
GI50 (SK-MEL-5): 3.47 µM
CC50 (SK-MEL-5): 34.7 µM
TGI (SK-MEL-5): 10.7 µM
GI50 (UACC-62): 14.1 µM
CC50 (UACC-62): 67.6 µM
TGI (UACC-62): 30.9 µM
GI50 (IGROV-1): 1.95 µM
CC50 (IGROV-1): 29.5 µM
TGI (IGROV-1): 5.89 µM
GI50 (A498): 17.4 µM
CC50 (A498): 60.3 µM
TGI (A498): 32.4 µM
GI50 (RXF 393): 3.09 µM
CC50 (RXF 393): > 100 µM
TGI (RXF 393): 17 µM
GI50 (SN12C): 6.03 µM
CC50 (SN12C): 87.1 µM
TGI (SN12C): 24 µM
GI50 (PC-3): 1.74 µM
CC50 (PC-3): 19.1 µM
TGI (PC-3): 5.13 µM
GI50 (DU-145): 16.2 µM
CC50 (DU-145): 69.2 µM
TGI (DU-145): 33.1 µM
GI50 [6]: 5.89 µM
CC50 [6]: > 100 µM
TGI [6]: 46.8 µM
GI50 (MCF7 [7]): 12.3 µM
CC50 (MCF7 [7]): > 100 µM
TGI (MCF7 [7]): 53.7 µM
